Results on ten molecules are retold here after ChEMBL document CHEMBL1126108, “Quisqualic acid analogues: synthesis of beta-heterocyclic 2-aminopropanoic acid derivatives and their activity at a novel quisqualate-sensitized site” (J Med Chem, 1992).

Holding throughout (format): functional
For assay [1], the species on record is Rattus norvegicus. Briefly: Sensitization effect was determined.
The species entered for assay [2] is Rattus norvegicus. The experiment in a line: Inhibitory concentration against evoked synaptic field potential of CA1 neurons in absence of quisqualic acid from rat hippocampus. The method in brief:
(§1)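 Transverse 500-µm hippocampal slices from 30–100-day-old male Sprague-Dawley rats, submerged in oxygenated medium at 34 °C. Field potentials evoked by stimulating the Schaffer collaterals. Compound started at a subthreshold level and doubled every 4 min until the response fell >70% or exceeded 10 mM. IC50 was interpolated from fractional peak amplitude versus log concentration. Sequence included a 16 µM L-quisqualate exposure between tests.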

For assay [3], the species on record is Rattus norvegicus. The experiment in a line: Inhibitory concentration against evoked synaptic field potential of CA1 neurons in presence of 16 uM quisqualic acid from rat hippocampus. The method in brief:
as §1

Some results are limits rather than exact numbers.

For the molecule `N[C@@H](CC1=CC(=O)NC1=O)C(=O)O`, the Sensitisation in the assay listed under Rattus norvegicus [1] is 2.2. For the same molecule, the IC50 amounted to 21 µM in the assay filed under Rattus norvegicus [2] (Rattus norvegicus) and 9.5 µM in the assay filed under Rattus norvegicus [3] (Rattus norvegicus).
In the same order, the values of `NC(CN1CC(=O)NC1=O)C(=O)O` (configuration not stated) are 1.7, 1.4 µM and 0.8 µM.
As to `N[C@@H](CCP(=O)(O)O)C(=O)O`, the Sensitisation in the assay filed under Rattus norvegicus [1] came to 33. The results for the IC50 in the assay filed under Rattus norvegicus [2] (Rattus norvegicus) and in the assay filed under Rattus norvegicus [3] (Rattus norvegicus) were 1800 µM and 55 µM, respectively.
With `CN1C(=O)C=C(C[C@H](N)C(=O)O)C1=O`, the Sensitisation in the assay listed under Rattus norvegicus [1] is reported as 14. For the same molecule, the IC50 in the assay filed under Rattus norvegicus [2] (Rattus norvegicus) amounted to 95 µM; in the assay listed under Rattus norvegicus [3] (Rattus norvegicus) it was 6.8 µM.
Turning to `N[C@H](Cn1oc(=O)[nH]c1=O)C(=O)O`, the Sensitisation in the assay listed under Rattus norvegicus [1] came out at 7.5. Besides, the figures for the IC50 in the assay listed under Rattus norvegicus [2] (Rattus norvegicus) and in the assay filed under Rattus norvegicus [3] (Rattus norvegicus) were 78 µM and 10 µM, respectively.
On to `N[C@H](CCP(=O)(O)O)C(=O)O`, for which the Sensitisation in the assay listed under Rattus norvegicus [1] worked out at 17. Moreover, the IC50 in the assay filed under Rattus norvegicus [2] (Rattus norvegicus) is 2600 µM; in the assay filed under Rattus norvegicus [3] (Rattus norvegicus) it was 152 µM.
In the same order, the values of `N[C@@H](Cn1oc(=O)[nH]c1=O)C(=O)O` [QUISQUALATE] are 1.3, 3.9 µM and 2.9 µM.
Take `N[C@@H](CC1=CC(=O)N(CC(=O)O)C1=O)C(=O)O`: the Sensitisation in the assay filed under Rattus norvegicus [1] was 7.7.
Turning to `N[C@@H](CC1CC(=O)NC1=O)C(=O)O` (stereo in doubt; 5b), the Sensitisation in the assay filed under Rattus norvegicus [1] was 1.3. In addition, the IC50 came out at 9200 µM in the assay filed under Rattus norvegicus [2] and 6800 µM in the assay listed under Rattus norvegicus [3].
`N[C@@H](CC1CC(=O)NC1=O)C(=O)O` (stereo in doubt; 5a): the 50% inhibitory concentration (IC50) in the assay filed under Rattus norvegicus [2] and in the assay listed under Rattus norvegicus [3] was above 10000 µM in each case.

As usually defined, the IC50 is the concentration that inhibits the measured activity by half.
